A selection: hits, their analogues and other compounds. The true share with any hit is near 3.2%.
DAX1 inh-1 = NR0B1 (DAX1) inhibition; P51843; HEK293 Gal4-DAX1 luciferase reporter, luminescence; inhibition, % at 6.75 µM; actives 0.99% (n = 340,000);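 active = inhibition above the mean over all tested compounds plus 3 SD, cut at about 4.2% in these data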;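 note: inhibition shows as a rise in luminescence from relieved DAX1 repression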
Target sequence (P51843 207-470 limits assumed): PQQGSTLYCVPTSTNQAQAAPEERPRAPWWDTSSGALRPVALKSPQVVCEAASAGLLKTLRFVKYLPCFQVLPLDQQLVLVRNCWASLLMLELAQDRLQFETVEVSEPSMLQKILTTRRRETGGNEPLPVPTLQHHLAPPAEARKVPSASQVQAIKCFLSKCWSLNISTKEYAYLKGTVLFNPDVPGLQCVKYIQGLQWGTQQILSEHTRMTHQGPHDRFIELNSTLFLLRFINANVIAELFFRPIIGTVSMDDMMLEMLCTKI
NR2E3 ag-1 = activates human NR2E3 receptor; Q9Y5X4; CHO-S Gal4-NCOR/VP16-NR2E3 two-hybrid, luciferase; inhibition of corepressor binding, % at 3.98 µM; actives 0.35% (n = 360,000);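 active = inhibition above the mean of all tested compounds plus 3 SD, cut at about 70% in these data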;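 note: higher means lower luciferase signal from less NR2E3 corepressor binding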
Target sequence (Q9Y5X4 whole entry, looked up, the tested form may be a part): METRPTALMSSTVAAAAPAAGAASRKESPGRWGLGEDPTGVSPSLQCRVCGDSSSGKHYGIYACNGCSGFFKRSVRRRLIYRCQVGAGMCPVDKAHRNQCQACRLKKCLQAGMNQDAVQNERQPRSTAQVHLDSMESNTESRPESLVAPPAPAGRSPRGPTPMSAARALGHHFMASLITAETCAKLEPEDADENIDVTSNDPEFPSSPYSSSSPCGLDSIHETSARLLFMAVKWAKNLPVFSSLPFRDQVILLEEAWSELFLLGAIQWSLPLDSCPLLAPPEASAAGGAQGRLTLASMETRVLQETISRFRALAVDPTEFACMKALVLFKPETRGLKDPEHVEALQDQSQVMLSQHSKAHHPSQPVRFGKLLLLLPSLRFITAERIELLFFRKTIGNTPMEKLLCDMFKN
NR2E3 ag-2 = NR2E3 (human) agonism. Q9Y5X4. GST-NR2E3/biotin-RetCOR TR-FRET, 1536-well. inhibition of corepressor binding, % at 4.78 µM. actives 0.12% (n = 320,000);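 active = percent inhibition above the cutoff of mean plus 3 SD of all tested compounds, set per screening campaign, cut at about 20% in these data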
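Test system – NR2E3–RetCOR corepressor complex · Quantity – NR2E3 fusion 1.35 nM · Buffer or medium – Tris pH 7.5 · Incubation – Compound–protein incubation for 5 h at 4 °C · Technique – TR-FRET, Eu(K)-anti-GST donor, streptavidin-D2 acceptor, ex 340, em 617/671 nm · Evaluation – percent inhibition of 671/617 nm emission ratio versus biotin and DMSO controls · Plate – 1536-well format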
DAX1 inh-2 = blocks DAX1 repression of SF-1 activated StAR promoter. HEK293T StAR-luciferase reporter, SF-1/DAX-1 repression relief. inhibition, % at 6.8 µM. actives 1.1% (n = 370,000). AID 652010;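 active = inhibition above the mean over all tested compounds plus 3 SD, cut at about 3.6% in these data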;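 note: higher inhibition means more luminescence from relief of DAX-1 repression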
JMJD2C inh = human JMJD2C demethylase inhibition; Q9H3R0; GST-JMJD2C(1-420) H3K9me3 demethylation, DELFIA europium; inhibition, % at 2.35 µM; actives 0.069% (n = 330,000); AID 2099;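 active = more than half of a compound's replicate wells show inhibition beyond 50%, single wells judged on their own value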;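 note: signal counts dimethyl H3K9 product captured on neutravidin plate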
SMARCA2 act = increases SMARCA2 function in MMTV reporter cells; MG213 cells, MMTV-luciferase reporter, dexamethasone, overnight; AID 652017; activation, % at 9.1 µM; actives 1% (n = 370,000); in the data active = activation above about 7.8%
NR2E3 ag conf = NR2E3 agonism confirmed in two-hybrid assay. inhibition, % at 3.98 µM. AID 624378. shares compounds with NR2E3 ag-1. actives 51% (n = 2,300). CHO-S mammalian two-hybrid NR2E3-NCOR, luciferase luminescence;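 active = average inhibition above a cutoff equal to the mean inhibition of all tested compounds plus one SD, cut at about 70% in these data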
GAL4-VP16 luc = reduces GAL4-VP16 reporter signal in NR2E3 counterscreen | CHO-S GAL4-VP16 luciferase reporter, luminescence | inhibition, % at 3.98 µM | actives 29% (n = 2,300) | shares compounds with NR2E3 ag-1;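 active = mean inhibition above a cutoff equal to the average over all tested compounds plus one standard deviation, cut at about 70% in these data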;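 note: luciferase from a UAS reporter driven by GAL4-VP16 transactivation; higher means less reporter light so more repression of VP16 activity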
Hits are given with their value.

`O=C(Nc1ccccn1)c1ccc([N+](=O)[O-])cc1Cl` gave DAX1 inh-1 inactive, NR2E3 ag-1 inactive, NR2E3 ag-2 inactive, DAX1 inh-2 inactive, JMJD2C inh inactive and SMARCA2 act inactive.
For COc1ccc(-c2ccc(C(=O)NCc3ccncc3)c3occc23)c(C)c1 the results were NR2E3 ag-1 82, DAX1 inh-2 inactive, SMARCA2 act inactive, NR2E3 ag conf 95 and GAL4-VP16 luc 82.
Screening COC(=O)C1CN(Cc2cn(CCC3OCCO3)nn2)CCS(=O)(=O)N1Cc1ccccc1 (stereo not given) returned DAX1 inh-2 inactive and SMARCA2 act inactive.
CC(C)[C@H]1/C(=C/C2CC2)N2C(=O)C[C@@H](c3ccccc3)N=C2N1Cc1ccc2c(c1)OCO2 was read as DAX1 inh-2 inactive and SMARCA2 act inactive.
Screening S=c1[nH]nc(-c2cc(-c3ccsc3)n[nH]2)n1-c1cccc2ccccc12 returned DAX1 inh-1 inactive, NR2E3 ag-1 inactive, NR2E3 ag-2 inactive, DAX1 inh-2 inactive, JMJD2C inh inactive, SMARCA2 act inactive, NR2E3 ag conf inactive and GAL4-VP16 luc inactive.
For CC(=O)CC[C@@H]1CC[C@]2(CCCN(C(=O)C3CCCC3)C2)O1 the results were DAX1 inh-2 inactive and SMARCA2 act inactive.
For COc1cc(OC)c(C(=O)N2CCN(c3ccccn3)CC2)cc1OC the results were DAX1 inh-1 inactive, NR2E3 ag-1 inactive, NR2E3 ag-2 inactive, DAX1 inh-2 inactive, JMJD2C inh inactive and SMARCA2 act inactive.
Screening O=C(c1ccc(F)cc1)c1cc2ccc(O)cc2oc1=O returned DAX1 inh-1 inactive, NR2E3 ag-1 inactive, NR2E3 ag-2 inactive, DAX1 inh-2 inactive, JMJD2C inh inactive and SMARCA2 act inactive.
Screening Oc1ccccc1/C=N/Nc1ccccc1 returned DAX1 inh-1 inactive, NR2E3 ag-1 inactive, NR2E3 ag-2 inactive, DAX1 inh-2 inactive, JMJD2C inh inactive and SMARCA2 act inactive.
Nc1nc2c(ncn2[C@@H]2O[C@H](C(=O)NCCCc3ccccc3)[C@@H](O)[C@H]2O)c(=O)[nH]1 was read as DAX1 inh-2 inactive and SMARCA2 act inactive.
Screening CC(=O)c1c(C)[nH]c(C(=O)OCC(=O)c2ccc(Br)cc2)c1C returned DAX1 inh-1 inactive, NR2E3 ag-1 inactive, DAX1 inh-2 inactive, SMARCA2 act inactive, NR2E3 ag conf 86 and GAL4-VP16 luc inactive.
O=C(NC(=S)NNC(=O)[C@H]1C[C@@H]1c1ccccc1)c1ccc(F)cc1 was read as DAX1 inh-1 inactive, NR2E3 ag-1 inactive, NR2E3 ag-2 inactive, DAX1 inh-2 inactive, JMJD2C inh inactive and SMARCA2 act inactive.
`COc1ccc(CNCCc2ccc(Cl)cc2)cc1OCc1ccccc1` gave DAX1 inh-1 inactive, NR2E3 ag-1 inactive, NR2E3 ag-2 inactive, JMJD2C inh inactive, NR2E3 ag conf 82 and GAL4-VP16 luc 71.
Screening CCN(CC)C(=O)c1cccc(-c2csc(C(O)c3ccco3)n2)c1 (stereo not given) returned NR2E3 ag-1 inactive, DAX1 inh-2 inactive and SMARCA2 act inactive.
Screening Cc1cccc(C)c1Nc1c(-c2ccccn2)nc2ccccn12 returned DAX1 inh-1 inactive, NR2E3 ag-1 77, NR2E3 ag-2 inactive, DAX1 inh-2 inactive, JMJD2C inh inactive, SMARCA2 act inactive, NR2E3 ag conf inactive and GAL4-VP16 luc inactive.
`O=C(NCc1ccco1)C1CCCN(c2ncccn2)C1` (stereo not given) gave DAX1 inh-2 inactive and SMARCA2 act inactive.
COc1ccc2sc3ccccc3c(=O)c2c1 was read as DAX1 inh-1 inactive, NR2E3 ag-1 inactive, NR2E3 ag-2 inactive, DAX1 inh-2 inactive, JMJD2C inh inactive and SMARCA2 act inactive.
For Nc1ccccc1C(=O)NCc1ccc(F)cc1 the results were DAX1 inh-1 inactive, NR2E3 ag-1 inactive, NR2E3 ag-2 inactive, DAX1 inh-2 inactive, JMJD2C inh inactive and SMARCA2 act inactive.
Screening COc1cc(C[C@@H]2C(=O)OC[C@H]2Cc2ccc(OC)c(OC)c2)ccc1O returned DAX1 inh-1 inactive, NR2E3 ag-1 87, NR2E3 ag-2 inactive, DAX1 inh-2 inactive, JMJD2C inh inactive, SMARCA2 act inactive, NR2E3 ag conf 95 and GAL4-VP16 luc 81.
CCOC(=O)[C@@]12CN(C(=O)OC(C)(C)C)CC=C1N(Cc1ccc(OC)cc1)C(=O)[C@H]2CC(=O)N1CCOCC1 was read as DAX1 inh-2 inactive and SMARCA2 act inactive.
Cc1ccc2nc(C(F)(F)F)c(C#N)c(N)c2c1 was read as DAX1 inh-1 inactive, NR2E3 ag-1 75, NR2E3 ag-2 inactive, DAX1 inh-2 inactive, JMJD2C inh inactive, SMARCA2 act inactive, NR2E3 ag conf inactive and GAL4-VP16 luc inactive.
`COC(=O)C1CCCCN1C(=O)c1cc(COc2cccc3cnccc23)on1` (stereo not given) gave DAX1 inh-1 inactive, NR2E3 ag-1 102, NR2E3 ag-2 inactive, DAX1 inh-2 inactive, JMJD2C inh inactive, SMARCA2 act inactive, NR2E3 ag conf 95 and GAL4-VP16 luc 88.
`Cc1ccnc(NC(=S)N2CCN(c3cccc(C(F)(F)F)c3)CC2)c1` gave DAX1 inh-1 inactive, NR2E3 ag-1 84.0, NR2E3 ag-2 inactive, DAX1 inh-2 inactive, JMJD2C inh inactive, SMARCA2 act inactive, NR2E3 ag conf 91.3 and GAL4-VP16 luc inactive.
Screening COc1ccc(C(=O)c2ccc(OC)c(OC)c2)cc1OC returned DAX1 inh-1 inactive, NR2E3 ag-1 inactive, NR2E3 ag-2 inactive, DAX1 inh-2 inactive, JMJD2C inh inactive and SMARCA2 act inactive.
`CC(C)C[C@@H]1COc2cc(Br)ccc2S(=O)(=O)N1Cc1cn(CC2CCCCC2)nn1` gave DAX1 inh-2 inactive and SMARCA2 act inactive.
